Measured values as given in ChEMBL document CHEMBL1125607, “Novel gonadotropin-releasing hormone antagonists: peptides incorporating modified N omega-cyanoguanidino moieties” (J Med Chem, 1991).
≈ marks a conversion by molar mass, not a printed value. Calls of active or inactive are those of the source. The rule behind the calls is not given here. Where a SMILES comes first, the peptide text is derived from it. [ ]: non-standard residue; d: D form. The star is where a group is joined. Triazol3yl(1,2,4-5-NH2) = Nc1nc(*)n[nH]1; dPhe(4-Cl) = N[C@H](Cc1ccc(Cl)cc1)C(=O)O; d2Nal = N[C@H](Cc1ccc2ccccc2c1)C(=O)O; Lys(iPr) = CC(C)NCCCC[C@H](N)C(=O)O; d3Pal = N[C@H](Cc1cccnc1)C(=O)O; Nicotinoyl = O=C(c1cccnc1)*

Assays:
[1] = biological target: T1, Gonadotropin-releasing hormone receptor (Rattus norvegicus, UniProt P30969); assay: In vitro binding affinity of Gonadotropin-releasing hormone antagonist was measured in rat pituitary cell membranes; set-up: species or system Pituitary gland cell, Membrane
T1 sequence (P30969 whole entry): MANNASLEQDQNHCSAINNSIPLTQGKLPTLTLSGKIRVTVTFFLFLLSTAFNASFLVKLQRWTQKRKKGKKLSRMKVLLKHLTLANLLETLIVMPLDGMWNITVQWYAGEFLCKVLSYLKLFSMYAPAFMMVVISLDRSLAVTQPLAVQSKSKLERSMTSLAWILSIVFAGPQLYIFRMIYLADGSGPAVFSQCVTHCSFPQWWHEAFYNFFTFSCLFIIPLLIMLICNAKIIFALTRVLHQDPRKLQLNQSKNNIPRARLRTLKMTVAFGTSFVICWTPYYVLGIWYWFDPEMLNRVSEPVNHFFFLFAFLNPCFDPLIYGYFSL
Outline: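 Displacement binding on pituitary cell membranes with [DAla6,NMe-Leu7,Pro9-NHEt]GnRH as standard; analogue KD values calculated from potencies relative to that standard derived from displacement data.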

[2] = species: Rattus norvegicus; assay: In vitro histamine release by rat mast cells.; settings: read-out: ED50 (the source's name)
[3] = test system: Rattus norvegicus; assay: Potency (2 mg/rat) using anti-ovulatory assay, expressed as rat ovulating/total number of treated rats measured after sc administration; 1/10; type: functional, organism-based
[4] = biological target: Gonadotropin-releasing hormone receptor (Rattus norvegicus) (UniProt P30969); assay: Antagonist potency at GnRH receptor relative to a standard ([Ac-delta3Pro, DFpa2, DTrp3,6]GnRH).
[5] = test system: Rattus norvegicus; assay: Potency (1 mg/rat) using anti-ovulatory assay, expressed as rat ovulating/total number of treated rats measured after sc administration; 1/17; type: functional, organism-based
[6] = test system: Rattus norvegicus; assay: Potency (0.5 mg/rat) using anti-ovulatory assay, expressed as rat ovulating/total number of treated rats measured after sc administration; 8/18; type: functional, organism-based
[7] = test system: Rattus norvegicus; assay: Potency (1.0 mg/rat) using anti-ovulatory assay, expressed as rat ovulating/total number of treated rats measured after sc administration; 5/5; type: functional, organism-based
[8] = test system: Rattus norvegicus; assay: Potency (2.5 mg/rat) using anti-ovulatory assay, expressed as rat ovulating/total number of treated rats measured after sc administration; 0/7; type: functional, organism-based
[9] = test system: Rattus norvegicus; assay: Potency (1 mg/rat) using anti-ovulatory assay, expressed as rat ovulating/total number of treated rats measured after sc administration; 2/8; type: functional, organism-based
[10] = test system: Rattus norvegicus; assay: Potency (0.5 mg/rat) using anti-ovulatory assay, expressed as rat ovulating/total number of treated rats measured after sc administration; 6/6; type: functional, organism-based
[11] = test system: Rattus norvegicus; assay: Potency (2 mg/rat) using anti-ovulatory assay, expressed as rat ovulating/total number of treated rats measured after sc administration; 2/10; type: functional, organism-based
[12] = test system: Rattus norvegicus; assay: Potency (5 mg/rat) using anti-ovulatory assay, expressed as rat ovulating/total number of treated rats measured after sc administration; 14/20; type: functional, organism-based
[13] = test system: Rattus norvegicus; assay: Potency (1 mg/rat) using anti-ovulatory assay, expressed as rat ovulating/total number of treated rats measured after sc administration; 5/5; type: functional, organism-based
[14] = test system: Rattus norvegicus; assay: Potency (2.5 mg/rat) using anti-ovulatory assay, expressed as rat ovulating/total number of treated rats measured after sc administration; 2/8; type: functional, organism-based

SMILES | Kd [1] | EC50 [2] | Relative potency [4] | also measured
CC(=O)N[C@H](Cc1ccc2ccccc2c1)C(=O)N[C@H](Cc1ccc(F)cc1)C(=O)N[C@H](Cc1c[nH]c2ccccc12)C(=O)N[C@@H](CO)C(=O)N[C@@H](Cc1ccc(O)cc1)C(=O)N[C@H](CCCN=C(N)N)C(=O)N[C@@H](CC(C)C)C(=O)N[C@@H](CCCN=C(N)N)C(=O)N1CCC[C@H]1C(=O)NCC(N)=O (HELM PEPTIDE1{[ac].[O=C([C@@H](Cc1ccc2ccccc2c1)N[*:1])[*:2]].[O=C([C@@H](Cc1ccc(F)cc1)N[*:1])[*:2]].[dW].S.Y.[dR].L.R.P.G.[am]}$$$$V2.0) |  | 0.17 µg/mL (≈ 0.118 µM) |  | 
CC(C)C[C@H](NC(=O)[C@@H](CCCCNC(=NC#N)NC1CCCCC1)NC(=O)[C@H](CCCCNC(=NC#N)NC1CCCCC1)NC(=O)[C@H](CO)NC(=O)[C@H](Cc1c[nH]c2ccccc12)NC(=O)[C@H](Cc1cnc[nH]1)NC(=O)[C@@H]1CCC(=O)N1)C(=O)N[C@@H](CCCCNC(C)C)C(=O)N1CCC[C@H]1C(=O)N[C@H](C)C(N)=O | 1.2 nM |  |  | 
CC(C)C[C@H](NC(=O)[C@@H](CCCCNC(=NC#N)NCc1ccccn1)NC(=O)[C@H](CCCCNC(=NC#N)NCc1ccccn1)NC(=O)[C@H](CO)NC(=O)[C@H](Cc1c[nH]c2ccccc12)NC(=O)[C@H](Cc1cnc[nH]1)NC(=O)[C@@H]1CCC(=O)N1)C(=O)N[C@@H](CCCCNC(C)C)C(=O)N1CCC[C@H]1C(=O)N[C@H](C)C(N)=O | 0.27 nM |  |  | 
CC(C)C[C@H](NC(=O)[C@@H](CCCCNc1n[nH]c(N)n1)NC(=O)[C@H](CCCCNc1n[nH]c(N)n1)NC(=O)[C@H](CO)NC(=O)[C@H](Cc1c[nH]c2ccccc12)NC(=O)[C@H](Cc1c[nH]cn1)NC(=O)[C@@H]1CCC(=O)N1)C(=O)N[C@@H](CCCCNC(C)C)C(=O)N1CCC[C@H]1C(=O)N[C@H](C)C(N)=O |  |  | 0.23 | Activity [3]: Active
CC(C)C[C@H](NC(=O)[C@@H](Cc1ccc(Nc2n[nH]c(N)n2)cc1)NC(=O)[C@H](Cc1ccc(Nc2n[nH]c(N)n2)cc1)NC(=O)[C@H](CO)NC(=O)[C@H](Cc1c[nH]c2ccccc12)NC(=O)[C@H](Cc1c[nH]cn1)NC(=O)[C@@H]1CCC(=O)N1)C(=O)N[C@@H](CCCCNC(C)C)C(=O)N1CCC[C@H]1C(=O)N[C@H](C)C(N)=O |  | 50 µg/mL (≈ 33.8 µM) | 1.3 | Activity [5]: Active; Activity [6]: Weak activity
CC(C)C[C@H](NC(=O)[C@@H](CCCNC(=N)N)NC(=O)[C@H](Cc1ccc(O)cc1)NC(=O)[C@H](CO)NC(=O)[C@@H](CCCCNc1nnc(N)[nH]1)NC(=O)[C@H](Cc1cnc[nH]1)NC(=O)[C@@H]1CCC(=O)N1)C(=O)N[C@@H](CCCCNC(C)C)C(=O)N1CCC[C@H]1C(=O)N[C@H](C)C(N)=O | 0.27 nM |  |  | 
CCCC/N=C(\NC#N)NCCC[C@@H](NC(=O)[C@H](Cc1c[nH]cn1)NC(=O)[C@@H]1CCC(=O)N1)C(=O)N[C@@H](CO)C(=O)N[C@@H](Cc1ccc(O)cc1)C(=O)N[C@H](Cc1cccnc1)C(=O)N[C@@H](CC(C)C)C(=O)N[C@@H](CCCCNC(C)C)C(=O)N1CCC[C@H]1C(=O)N[C@H](C)C(N)=O |  |  | 1.6 | Activity [7]: inactive; Activity [8]: Active
CCCCNC(=NC#N)NCCCC[C@@H](NC(=O)[C@H](Cc1ccc(O)cc1)NC(=O)[C@H](CO)NC(=O)[C@@H](Cc1cccnc1)NC(=O)[C@H](Cc1cnc[nH]1)NC(=O)[C@@H]1CCC(=O)N1)C(=O)N[C@@H](CC(C)C)C(=O)N[C@@H](CCCNC(=N)N)C(=O)N1CCC[C@H]1C(=O)N[C@H](C)C(N)=O | 1.7 nM |  |  | 
CC(C)C[C@H](NC(=O)[C@@H](CCCCNc1n[nH]c(N)n1)NC(=O)[C@H](Cc1ccc(O)cc1)NC(=O)[C@H](CO)NC(=O)[C@@H](CCCCNc1n[nH]c(N)n1)NC(=O)[C@H](Cc1c[nH]cn1)NC(=O)[C@@H]1CCC(=O)N1)C(=O)N[C@@H](CCCCNC(C)C)C(=O)N1CCC[C@H]1C(=O)N[C@H](C)C(N)=O |  | > 150 µg/mL |  | 
C/N=C(\NC#N)NCCCC[C@@H](NC(=O)[C@H](CCCCN/C(=N\C)NC#N)NC(=O)[C@H](CO)NC(=O)[C@H](Cc1c[nH]c2ccccc12)NC(=O)[C@H](Cc1c[nH]cn1)NC(=O)[C@@H]1CCC(=O)N1)C(=O)N[C@@H](CC(C)C)C(=O)N[C@@H](CCCCNC(C)C)C(=O)N1CCC[C@H]1C(=O)N[C@H](C)C(N)=O | 0.24 nM |  |  | Activity [11]: Active
CCCC/N=C(\NC#N)NCCCC[C@H](NC(=O)[C@H](CC(C)C)NC(=O)[C@@H](CCCCNC(=O)c1cccnc1)NC(=O)[C@H](CCCCNC(=O)c1cccnc1)NC(=O)[C@H](CO)NC(=O)[C@H](Cc1c[nH]c2ccccc12)NC(=O)[C@H](Cc1c[nH]cn1)NC(=O)[C@@H]1CCC(=O)N1)C(=O)N1CCC[C@H]1C(=O)N[C@H](C)C(N)=O | 0.45 nM |  | 0.3 | Activity [12]: Weak activity
CCCCCC/N=C(\NC#N)NCCCC[C@H](NC(=O)[C@H](CO)NC(=O)[C@H](Cc1c[nH]c2ccccc12)NC(=O)[C@H](Cc1c[nH]cn1)NC(=O)[C@@H]1CCC(=O)N1)C(=O)N[C@H](CCCCN/C(=N/CCCCCC)NC#N)C(=O)N[C@@H](CC(C)C)C(=O)N[C@@H](CCCCNC(C)C)C(=O)N1CCC[C@H]1C(=O)N[C@H](C)C(N)=O | 3.3 nM |  | 0.14 | Activity [13]: inactive; Activity [14]: Weak activity

More lines, main results first:

Kd [1] | EC50 [2] | Relative potency [4] | SMILES | also measured
0.08 nM |  |  | CC(C)C[C@H](NC(=O)[C@@H](Cc1cccnc1)NC(=O)[C@H](Cc1ccc(O)cc1)NC(=O)[C@H](CO)NC(=O)[C@@H](Cc1cccnc1)NC(=O)[C@H](Cc1cnc[nH]1)NC(=O)[C@@H]1CCC(=O)N1)C(=O)N[C@@H](CCCCNC(C)C)C(=O)N1CCC[C@H]1C(=O)N[C@H](C)C(N)=O | 
 | 50 µg/mL (≈ 34 µM) |  | CCCC/N=C(\NC#N)NCCCC[C@@H](NC(=O)[C@H](Cc1c[nH]cn1)NC(=O)[C@@H]1CCC(=O)N1)C(=O)N[C@@H](CO)C(=O)N[C@@H](Cc1ccc(O)cc1)C(=O)N[C@H](CCCCN/C(=N/CCCC)NC#N)C(=O)N[C@@H](CC(C)C)C(=O)N[C@@H](CCCCNC(C)C)C(=O)N1CCC[C@H]1C(=O)N[C@H](C)C(N)=O | 
 | 19 µg/mL (≈ 14.5 µM) |  | CC(C)C[C@H](NC(=O)[C@@H](CCCN=C(N)N)NC(=O)[C@H](Cc1ccc(O)cc1)NC(=O)[C@H](CO)NC(=O)[C@@H](Cc1cccnc1)NC(=O)[C@H](Cc1c[nH]cn1)NC(=O)[C@@H]1CCC(=O)N1)C(=O)N[C@@H](CCCCNc1n[nH]c(N)n1)C(=O)N1CCC[C@H]1C(=O)N[C@H](C)C(N)=O | 
0.21 nM | 158 µg/mL (≈ 114 µM) | 0.2 | CC(C)C[C@H](NC(=O)[C@@H](CCCNc1n[nH]c(N)n1)NC(=O)[C@H](CCCNc1n[nH]c(N)n1)NC(=O)[C@H](CO)NC(=O)[C@H](Cc1c[nH]c2ccccc12)NC(=O)[C@H](Cc1c[nH]cn1)NC(=O)[C@@H]1CCC(=O)N1)C(=O)N[C@@H](CCCCNC(C)C)C(=O)N1CCC[C@H]1C(=O)N[C@H](C)C(N)=O | Activity [3]: Active
 | > 300 µg/mL |  | CC(=O)N[C@H](Cc1ccc2ccccc2c1)C(=O)N[C@H](Cc1ccc(Cl)cc1)C(=O)N[C@H](Cc1cccnc1)C(=O)N[C@@H](CO)C(=O)N[C@@H](CCCCNC(=O)c1cccnc1)C(=O)N[C@H](CCCCNC(=O)c1cccnc1)C(=O)N[C@@H](CC(C)C)C(=O)N[C@@H](CCCCNC(C)C)C(=O)N1CCC[C@H]1C(=O)N[C@H](C)C(N)=O (Ac-[d2Nal][dPhe(4-Cl)][d3Pal]SK(Nicotinoyl)[dK](Nicotinoyl)L[Lys(iPr)]P[dA]-NH2) | 
0.32 nM |  | 0.3 | CC(C)C[C@H](NC(=O)[C@@H](CCCC/N=C(/NC#N)NC(C)C)NC(=O)[C@H](CCCC/N=C(/NC#N)NC(C)C)NC(=O)[C@H](CO)NC(=O)[C@H](Cc1c[nH]c2ccccc12)NC(=O)[C@H](Cc1c[nH]cn1)NC(=O)[C@@H]1CCC(=O)N1)C(=O)N[C@@H](CCCCNC(C)C)C(=O)N1CCC[C@H]1C(=O)N[C@H](C)C(N)=O | Activity [9]: Active; Activity [10]: inactive
0.48 nM |  |  | CC(=O)N[C@H](Cc1ccc2ccccc2c1)C(=O)N[C@H](Cc1ccc(Cl)cc1)C(=O)N[C@H](Cc1cccnc1)C(=O)N[C@@H](CO)C(=O)N[C@@H](CCCCNc1n[nH]c(N)n1)C(=O)N[C@H](CCCCNc1n[nH]c(N)n1)C(=O)N[C@@H](CC(C)C)C(=O)N[C@@H](CCCCNC(C)C)C(=O)N1CCC[C@H]1C(=O)N[C@H](C)C(N)=O (Ac-[d2Nal][dPhe(4-Cl)][d3Pal]SK(Triazol3yl(1,2,4-5-NH2))[dK](Triazol3yl(1,2,4-5-NH2))L[Lys(iPr)]P[dA]-NH2) | 
